Test results from ChEMBL document CHEMBL2034832, “12-N-Methylated 5,6-dihydrobenzo[c]acridine derivatives: a new class of highly selective ligands for c-myc G-quadruplex DNA” (Eur J Med Chem, 2012).
The source made the active and inactive calls. No cut-off for these calls is given here.

Tests used:
[1] = system: Nucleic Acid; assay: Binding affinity to c-myc quadruplex DNA FPu18T assessed as change in melting temperature at 2 uM by FRET-melting assay; assay type: nucleic-acid assay
Summary of the method: (§1)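 FRET melting of 0.2 μM dual-labelled oligo (FPu18T, FAM/TAMRA c-myc G-quadruplex; or F10T, HEG-linked hairpin duplex) in 10 mM Tris-HCl pH 7.2, 0.2 mM KCl, with or without 2 μM ligand. Excitation 470 nm, emission 530 nm, read every 1 °C from 37–99 °C after 30 s hold. ΔTm = Tm(DNA+ligand) − Tm(DNA); mean ± SD of at least three runs.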

[2] = system: Nucleic Acid; assay: Binding affinity to duplex DNA F10T assessed as change in melting temperature at 2 uM by FRET-melting assay; assay type: nucleic-acid assay; summary of the method: as §1
[3] = system: Nucleic Acid; assay: Binding affinity to c-myc quadruplex DNA FPu18T assessed as change in melting temperature at 2 uM by FRET-melting assay in the presence of excess of ds26 duplex DNA; assay type: nucleic-acid assay
Summary of the method: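 Competition FRET melting: 0.2 μM FPu18T with 2 μM ligand in 10 mM Tris-HCl pH 7.2, 0.2 mM KCl, plus varying amounts of unlabelled self-complementary ds26 duplex as competitor. Fluorescence at 470/530 nm recorded per 1 °C step over 37–99 °C.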

[4] = molecular target: Nucleic Acid; assay: Binding affinity to immobilised c-myc quadruplex DNA G4 by SPR assay; assay type: nucleic-acid assay
Summary of the method: (§2)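 SPR: biotinylated DNA captured (~1000 RU) on GLH chip, blank reference cell. Running buffer 50 mM Tris-HCl pH 7.2, 100 mM KCl. Ligand at 0.3125–10 μM injected at 100 μL/min, 400 s association and 400 s dissociation, 25 °C; NaOH regeneration. KD by equilibrium analysis; mean ± SD of at least two runs.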

[5] = system: Nucleic Acid; assay: Binding affinity to immobilised duplex DNA up to 10 uM by SPR assay; assay type: nucleic-acid assay; summary of the method: as §2
[6] = system: Nucleic Acid; assay: Binding affinity to c-myc quadruplex DNA Pu27 assessed as conformational change up to 10 uM by circular dichroism in the presence of 100 mM K+; assay type: nucleic-acid assay
Summary of the method: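 CD titration of 1 μM Pu27, annealed (95 °C 5 min, slow cool, 4 °C overnight) in 10 mM Tris-HCl pH 7.2, 100 mM KCl. Ligand added stepwise (0.5–10 eq.) at 25 °C, ≥10 min equilibration per addition. Spectra 230–430 nm, 1 cm cell, average of two scans, buffer baseline subtracted.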

[7] = system: Nucleic Acid; assay: Binding affinity to c-myc quadruplex DNA Pu27 assessed as conformational change up to 10 uM by circular dichroism in the absence of 100 mM K+; assay type: nucleic-acid assay
Summary of the method: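 K+-free CD: 1 μM Pu27 in 10 mM Tris-HCl pH 7.2 with ligand at 0, 3, 5 or 10 μM, co-annealed (95 °C 5 min, slow cool, 4 °C overnight). Spectra recorded at 25 °C over 230–430 nm, 1 cm cell, two scans averaged, buffer baseline subtracted.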

[8] = molecular target: Nucleic Acid; assay: Binding affinity to c-myc quadruplex DNA Pu27 assessed as inhibition of c-myc amplification by PCR-stop assay; assay type: nucleic-acid assay
Summary of the method: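 Pu27 template with partly complementary primer, 10 μM each, […], 2.5 U Taq and ligand at 1, 5, 10 or 25 μM (one series 50 μM). Cycling: 94 °C 2 min, then 30 × (94 °C, 58 °C, 72 °C, 30 s each). Products run on 16% native PAGE, GelRed stain; IC50 for 50% loss of amplification.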

[9] = system: Ramos; assay: Growth inhibition of human Ramos cell line expressing c-myc NHE III1 after 4 days by cell counting; assay type: functional, cell-based
Summary of the method: (§3)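 Cells seeded at 1.0×10^5 per well and exposed to ligand (2.5, 5 or 10 μM) or 0.1% DMSO for 4 days. Cell counts and viability taken daily; three repeats per point.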

[10] = system: CA46; assay: Growth inhibition of c-myc NHE III1-deficient human CA46 cell line at 2.5 to 10 uM after 4 days by cell counting; assay type: functional, cell-based; summary of the method: as §3
[11] = system: Ramos; assay: Down-regulation of c-myc gene expression in human Ramos cells after 4 days by RT-PCR analysis; assay type: functional, cell-based
Summary of the method: (§4)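 Cells given ligand at 0.5, 1, 2.5 or 5 μM for 4 days. Total RNA (TRIpure) 2 μg reverse-transcribed with oligo dT18/M-MLV (42 °C 1 h). c-myc and β-actin amplified by PCR, run on 1% agarose; c-myc normalized to β-actin.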

[12] = system: CA46; assay: Down-regulation of c-myc gene expression in human CA46 cells at 0.5 to 5 uM after 4 days by RT-PCR analysis; assay type: functional, cell-based; summary of the method: as §4

| ΔTm [1] [°C] | ΔTm [2] [°C] | Activity [3] | Kd [4] [nM] | Activity [5] | Activity [6] | Activity [7] | IC50 [8] [nM] | SMILES | growth inhibition (GI) [9] | growth inhibition (GI) [10] | Activity [11] | Activity [12] |
| --- | --- | --- | --- | --- | --- | --- | --- | --- | --- | --- | --- | --- |
| 5.3 | 1 | Active | 1400 | inactive | Active | Active | > 50000 | COc1ccc2nc3c(cc2c1OCCN1CCCC1)CCc1cc2c(cc1-3)OCO2 | – | – | – | – |
| 6.3 | 1.6 | Active | 2600 | inactive | Active | Active | > 50000 | CCN(CC)CCOc1c(OC)ccc2nc3c(cc12)CCc1cc2c(cc1-3)OCO2 | – | – | – | – |
| 22.2 | 1.1 | Active | 400 | inactive | Active | Active | 5300 | COc1ccc2c(cc3c([n+]2C)-c2cc4c(cc2CC3)OCO4)c1OCCCN1CCCC1 | – | – | – | – |
| 23.2 | 0.8 | Active | 600 | inactive | Active | Active | 5000 | COc1cc2c(cc1OC)-c1c(cc3c(OCCCN4CCCCC4)c(OC)ccc3[n+]1C)CC2 | Dose-dependent effect | inactive | Dose-dependent effect | inactive |
| 21.4 | 0.5 | Active | 600 | inactive | Active | Active | 5400 | COc1ccc2c(cc3c([n+]2C)-c2cc4c(cc2CC3)OCO4)c1OCCCN1CCCCC1 | – | – | – | – |
| 6.2 | 1 | Active | 3000 | inactive | Active | Active | > 50000 | CCN(CC)CCCOc1c(OC)ccc2nc3c(cc12)CCc1cc2c(cc1-3)OCO2 | – | – | – | – |
| 25.4 | 1.4 | Active | 600 | inactive | Active | Active | 4700 | COc1cc2c(cc1OC)-c1c(cc3c(OCCCN4CCCC4)c(OC)ccc3[n+]1C)CC2 | – | – | – | – |
| 11 | 1 | Active | 2800 | inactive | Active | Active | > 50000 | COc1cc2c(cc1OC)-c1nc3ccc(OC)c(OCCCN4CCCCC4)c3cc1CC2 | – | – | – | – |
| 21.8 | 1.2 | Active | 600 | inactive | Active | Active | 7500 | CCN(CC)CCCOc1c(OC)ccc2c1cc1c([n+]2C)-c2cc3c(cc2CC1)OCO3 | – | – | – | – |
| 19 | 0.5 | Active | 800 | inactive | Active | Active | 9500 | COc1ccc2c(cc3c([n+]2C)-c2cc4c(cc2CC3)OCO4)c1OCCCN1CCN(C)CC1 | – | – | – | – |
| 11.2 | 0.4 | Active | 4400 | inactive | Active | Active | > 50000 | CCN(CC)CCCOc1c(OC)ccc2nc3c(cc12)CCc1cc(OC)c(OC)cc1-3 | – | – | – | – |
| 11.6 | 0.9 | Active | 1200 | inactive | Active | Active | 14000 | COc1ccc2c(cc3c([n+]2C)-c2cc4c(cc2CC3)OCO4)c1OCCCNC1CCCCC1 | – | – | – | – |
